{
  "source": "PubChem BioAssay AID504383",
  "about": "(The Scripps Research Institute Molecular Screening Center, 2011)",
  "note": "The whole screen tested about 2,500 compounds, of which about 1,200 (48%) were called active. The set was probably picked from earlier hits. Some of the results follow. Values without a mark were called inactive.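 The calls were made as follows: active = mean activation above the low control average plus 3 SD, as set in the primary screen (cut at about 12% in these data); inactive = the rest.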",
  "data": [
    {"target": "Troponin I, cardiac muscle (Homo sapiens) + Troponin T, cardiac muscle (Homo sapiens) + Troponin C, slow skeletal and cardiac muscles (Homo sapiens) (UniProt P19429+P45379+P63316)", "experiment": "calcium sensitizers of cardiac thin filaments – biochemical, IANBD-TnC fluorescence, triplicate, confirmation (AID 504383);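 also: 0% = DMSO at 0.472 mM calcium and 100% = DMSO at 2.9 mM calcium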", "settings": "IANBD-labeled cardiac RTF, Ca2+ sensitivity fluorescence; at 7.2 µM; active compounds read high; scaled from EC20 to saturating calcium; tested at EC20 calcium, 0.472 mM", "how_it_was_run": "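Material: labelled regulated thin filaments; Reagent: 0.472 mM calcium; Incubation: 15 min compound incubation with filaments at 25 °C; Detection: filament fluorescence intensity; Evaluation: fluorescence increase normalised to calcium controls; Benchmarks: low control EC20 calcium, high control EC100 calcium.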", "values": [
      {"compound": "Cc1nnc(NC(=O)CS(=O)(=O)Cc2ccccc2)s1", "activation": "5.16%"},
      {"compound": "N#Cc1ccccc1NC(=O)CNc1ccc(Cl)c(C(F)(F)F)c1", "activation": "8.37%"},
      {"compound": "CCOC(=O)C1CCCN(C2=NC(=O)/C(=C/c3ccc(O)c(OC)c3)S2)C1", "note": "(centres undefined)", "activation": "-0.88%"},
      {"compound": "Cc1cc(=O)oc(C)c1C(=O)Nc1ccc2ncccc2c1", "activation": "6.03%"},
      {"compound": "Nc1ccc(S(N)(=O)=O)cc1N", "activation": "600% (active)"},
      {"compound": "CN(C)c1ccc(/C=N/N(CCO)C2=NS(=O)(=O)c3ccccc32)cc1", "activation": "13.5% (active)"},
      {"compound": "CN(C)C=NC(=O)c1cc(C(=O)c2ccccc2Cl)c[nH]1", "activation": "11%"},
      {"compound": "CCCCN(C(=O)c1ccc([N+](=O)[O-])o1)c1c(N)n(CCCC)c(=O)[nH]c1=O", "activation": "5.49%"},
      {"compound": "Oc1sc(C=Nc2ccccc2)c2ccccc12", "activation": "12.9% (active)"},
      {"compound": "Cc1nn(C)c(C(=O)N2CCc3ccccc32)c1Br", "activation": "66.9% (active)"},
      {"compound": "C=CCn1cc(/C=C/c2cc[n+](C)cc2)c2ccccc21", "activation": "5.8%"},
      {"compound": "Cc1nc(-c2ccc(C#N)cc2)cs1", "activation": "8.7%"},
      {"compound": "CC(=O)NC(CCS(C)(=O)=O)C(=O)Nc1cc(C)on1", "note": "(centres undefined)", "activation": "15.8% (active)"},
      {"compound": "CN(C)C(=O)CN1C(=O)C2CCCCN2C(=O)c2ccccc21", "note": "(centres undefined)", "activation": "9.05%"},
      {"compound": "CN(C)c1ccc(/C=C/c2nc3ccccc3c(=O)n2CCO)cc1", "activation": "398% (active)"},
      {"compound": "Fc1ccc(CN2CC[C@H]3C=CCc4cccc(c43)C2)cc1", "activation": "144% (active)"},
      {"compound": "CNc1ccc2c3c(cccc13)C(=O)N(C)C2=O", "activation": "44.4% (active)"},
      {"compound": "Cc1ccccc1C(=O)NC(=S)NC1CC1", "activation": "0.94%"},
      {"compound": "COc1cc(NC(=O)C2CCCCN2)ccc1OCC(C)C", "note": "(centres undefined)", "activation": "15.1% (active)"},
      {"compound": "O=[N+]([O-])c1ccc(NN=Cc2cccc3ccccc23)nc1", "activation": "31.4% (active)"},
      {"compound": "C=CCN1C(=O)/C(=C/c2ccc(O)c(OC)c2)S/C1=N/c1nccs1", "activation": "5.76%"},
      {"compound": "COc1cccc(CNC(=O)C2CCCN(c3nc4ccccc4o3)C2)c1", "note": "(centres undefined)", "activation": "1.39%"},
      {"compound": "Cc1cc(N/C=C\\c2nnnn2-c2ccc(F)cc2)no1", "activation": "979% (active)"},
      {"compound": "CC[n+]1ccc(/C=C/c2c[nH]c3ccccc23)cc1", "activation": "167% (active)"},
      {"compound": "CCOC(=O)c1c(NCC(C)C)c2ccccc2[nH]c1=O", "activation": "183% (active)"},
      {"compound": "CCc1ccccc1SCc1noc(C(=O)NCC2CCCO2)c1C(=O)O", "note": "(centres undefined)", "activation": "10.6%"},
      {"compound": "CN1CC=C2C(C#N)=C(N)C(C#N)(C#N)[C@H](c3ccoc3)[C@H]2C1", "activation": "62.5% (active)"},
      {"compound": "CN1CCc2c(sc3c2C(=O)NC(c2ccco2)N3)C1", "note": "(centres undefined)", "activation": "1.53%"},
      {"compound": "CCOC(=O)CN1C(=O)S/C(=C/C=C/c2ccc(N(C)C)cc2)C1=O", "activation": "3.71%"},
      {"compound": "CC1=C(C)CC(C(=O)NNC(=O)c2cccc(Cl)c2)C(C(=O)O)C1", "note": "(centres undefined)", "activation": "10.7%"},
      {"compound": "O=C1c2cccc3c(N4CCCCC4)ccc(c23)C(=O)N1CCO", "activation": "185% (active)"},
      {"compound": "OC(CNCC1CCCO1)Cn1c2ccc(Br)cc2c2cc(Br)ccc21", "note": "(centres undefined)", "activation": "34.1% (active)"},
      {"compound": "COc1cccc(C2C3CN(C)CC=C3C(C#N)=C(N)C2(C#N)C#N)c1OC", "note": "(centres undefined)", "activation": "8.43%"},
      {"compound": "COc1cc([N+](=O)[O-])ccc1N/C=C/C(=O)c1cccs1", "activation": "5.01%"},
      {"compound": "O=c1[nH]c2ccccc2nc1/C=C/c1ccccc1", "activation": "351% (active)"},
      {"compound": "O=c1oc2c(O)cccc2cc1-c1nc2ccccc2[nH]1", "activation": "8.93%"},
      {"compound": "O=C(O)c1cc(Cl)ccc1-c1ccc(/C=C/c2cc(C(F)(F)F)[nH]c(=O)n2)o1", "activation": "56.3% (active)"},
      {"compound": "O=C(Nc1ccc(C(=O)N2CCOCC2)cc1)Nc1cccc(Cl)c1", "activation": "47.5% (active)"},
      {"compound": "Cc1ccc(/C=C2/NC(=O)N(Cc3ccccc3F)C2=O)s1", "activation": "7.33%"},
      {"compound": "Cc1ccc(S(=O)(=O)N2CCOCC2)cc1NC(=O)CSc1nccn1C", "activation": "11.4%"},
      {"compound": "CC(Oc1ccc(S(=O)(=O)N2CCCC2)cc1[N+](=O)[O-])C(=O)N(C)c1ccccc1", "note": "(centres undefined)", "activation": "6.91%"},
      {"compound": "Cn1c(=O)c2c(nc(NCCNC(=O)c3ccco3)n2Cc2ccccc2Cl)n(C)c1=O", "activation": "7.43%"},
      {"compound": "COc1ccccc1NS(=O)(=O)c1cc(C(=O)NCCN2CCOCC2)ccc1Cl", "activation": "2.55%"},
      {"compound": "CCOC(=O)CSc1nc2c(c(=O)n(C)c(=O)n2C)n1Cc1ccccc1F", "activation": "1280% (active)"},
      {"compound": "CCCCNc1nc(-c2ccccc2)nc(-n2ccnc2)n1", "activation": "15.9% (active)"},
      {"compound": "COC(=O)N1c2ccccc2CCc2ccccc21", "activation": "8.65%"},
      {"compound": "Cn1ncc(Cl)c1C(=O)Nc1cccc(Cl)c1", "activation": "5.51%"},
      {"compound": "N#CC1=C(N)Oc2cc(O)c(Cl)cc2C1c1ccccc1F", "note": "(centres undefined)", "activation": "162% (active)"},
      {"compound": "Oc1[nH]c2ccccc2c1N=Nc1ccccc1", "activation": "26.4% (active)"},
      {"compound": "CCN1C(=O)[C@@H]2Cc3c([nH]c4ccccc34)C(c3ccc(OC)cc3)N2C1=S", "note": "(some centres undefined)", "activation": "6.48%"},
      {"compound": "O=c1oc2ccccc2cc1-c1nc(-c2cccs2)cs1", "activation": "7.53%"},
      {"compound": "Cc1ccc(C(=O)NNC(=O)CSc2nnc(-c3ccncc3)n2-c2ccc(C)cc2)cc1", "activation": "7.51%"},
      {"compound": "COc1ccc(-n2c(O)c(/C=N/NS(=O)(=O)c3cccc([N+](=O)[O-])c3)c3ccccc3c2=O)cc1OC", "activation": "9.84%"},
      {"compound": "COc1cc(NC(=O)CSc2nc3ccccc3n2-c2ccccc2)c(C)cc1[N+](=O)[O-]", "activation": "6.07%"},
      {"compound": "C[C@H](CO)NC(=O)[C@@H]1C[C@H]1[C@@H](NP(=O)(c1ccccc1)c1ccccc1)c1ccccc1", "activation": "1.68%"},
      {"compound": "CCOC(=O)C(C)Sc1nnc(Cc2cc(=O)[nH]c(=O)[nH]2)n1-c1ccc(Cl)cc1", "note": "(centres undefined)", "activation": "10.2%"},
      {"compound": "OCCNCc1cccc(OCc2ccc(Cl)cc2)c1", "activation": "173% (active)"},
      {"compound": "Cc1cc(C)n(C2CCCCC2OC(=O)CCc2ccccc2)n1", "note": "(centres undefined)", "activation": "35.8% (active)"},
      {"compound": "CN1CCC/C1=C/C=C1\\SC(=S)NC1=O", "activation": "4.23%"}
    ]}
  ]
}
